In ChEMBL document CHEMBL1141646, “Microwave-assisted synthesis and antimicrobial activities of flavonoid derivatives” (Bioorg Med Chem Lett, 2008):
Converted amounts (≈) assume the structure as drawn. The source made the active and inactive calls. The rule behind the calls is not given here.

What was measured:
Format in all cases: functional, organism-based
Aspergillus niger = assay: Antifungal activity against Aspergillus niger NCTC 275 after 4 days; conditions: NCTC 275, 96 h
Procedure, shortened: (§1)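 Compounds were incorporated into agar medium at final concentrations of 200, 100, 50 and 10 µg/mL. A disc of fungal mycelium was placed at the centre of each Petri dish. Plates were incubated at 37 °C until the control plates reached full growth (4 days). Inhibition diameter was then measured and IC50 derived. Values are means of replicates.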

Fusarium oxysporum = assay: Antifungal activity against Fusarium oxysporum after 4 days; conditions: 96 h; procedure, shortened: as §1
Staphylococcus aureus [1] = assay: Antibacterial activity against methicillin-resistant Staphylococcus aureus NCTC 10442 by paper disc diffusion method
Escherichia coli = assay: Antibacterial activity against Escherichia coli by paper disc diffusion method
Staphylococcus aureus [2] = assay: Antibacterial activity against methicillin-resistant Staphylococcus aureus NCTC 10442 assessed as protein content after 3 hrs by bradford method; conditions: NCTC 10442, 3 h
Procedure, shortened: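 MRSA exposed to compounds dissolved in DMSO, with a DMSO-only negative control and gentamycin at the same concentrations in sterile water as positive control. Incubated 3 h at 37 °C; growth read as protein content by the Bradford method and plotted against compound concentration.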

Row | IC50 (Aspergillus niger) [µg/mL] | IC50 (Fusarium oxysporum) [µg/mL] | Structure (SMILES) | Activity (Staphylococcus aureus [1]) | Activity (Escherichia coli) | IC50 (Staphylococcus aureus [2]) [µg/mL]
1 | 178 (≈ 553 µM) | 10600 (≈ 33000 µM) | COc1ccc2c(=O)cc(-c3cc(Cl)cc(Cl)c3)oc2c1 | – | – | –
2 | 41.9 (≈ 146 µM) | 1430 (≈ 4980 µM) | COc1ccc2oc(-c3ccc(Cl)cc3)cc(=O)c2c1 | – | – | –
3 | 93.4 (≈ 241 µM) | 177 (≈ 457 µM) | COc1ccc2oc(-c3cc(C(F)(F)F)cc(C(F)(F)F)c3)cc(=O)c2c1 | – | – | –
4 | 157 (≈ 469 µM) | 282 (≈ 840 µM) | O=c1cc(-c2ccc(Cl)cc2)oc2ccc(Br)cc12 | – | – | –
5 | 142 (≈ 444 µM) | 682 (≈ 2140 µM) | O=c1cc(-c2ccc(F)cc2)oc2ccc(Br)cc12 | – | – | –
6 | 83.4 (≈ 252 µM) | 2250 (≈ 6790 µM) | COc1ccc(-c2cc(=O)c3cc(Br)ccc3o2)cc1 | – | – | –
7 | 77.1 (≈ 256 µM) | 26900 (≈ 89400 µM) | O=c1cc(-c2ccccc2)oc2ccc(Br)cc12 [6-BROMOFLAVONE] | – | – | –
8 | 60.3 (≈ 138 µM) | 65.2 (≈ 149 µM) | O=c1cc(-c2cc(C(F)(F)F)cc(C(F)(F)F)c2)oc2ccc(Br)cc12 | – | – | –
9 | 28.2 (≈ 85.2 µM) | 176 (≈ 531 µM) | COc1ccc2c(=O)cc(-c3ccc(Br)cc3)oc2c1 | – | – | –

Row | Structure (SMILES) | IC50 (Aspergillus niger) [µg/mL] | IC50 (Fusarium oxysporum) [µg/mL] | Activity (Staphylococcus aureus [1]) | Activity (Escherichia coli) | IC50 (Staphylococcus aureus [2]) [µg/mL]
10 | O=c1cc(C2CCCCC2)oc2ccc(Br)cc12 | 90.4 (≈ 294 µM) | 107 (≈ 347 µM) | Active | inactive | 12000 (≈ 39100 µM)
11 | COc1ccc2oc(C3CCCCC3)cc(=O)c2c1 | 58.9 (≈ 228 µM) | 117 (≈ 452 µM) | Active | inactive | 69.6 (≈ 269 µM)
